The source of these data is ChEMBL document CHEMBL3739367, “Design and synthesis of fused tetrahydroisoquinoline-iminoimidazolines” (Eur J Med Chem, 2015).

pKi: −log10 of the molar value.

One data set addresses Adenosine receptor A2a (Homo sapiens, UniProt P29274). The data set is described as follows: Displacement of [3H]-[…] from human adenosine A2A receptor expressed in HEK293 cells after 1 hr by scintillation counting. The class given is cell-based.
A short description of data set [1]: Cytotoxicity against human SH-SY5Y cells after 72 hrs by MTT assay. The class given is cell-based. The gist of the method:
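SH-SY5Y neuroblastoma cells grown in DMEM with 2 mM L-glutamine, streptomycin/penicillin, 1 mM non-essential amino acids, 10% heat-inactivated FBS, 37 °C, 5% CO2. Seeded 2000 cells/well, serum-starved 24 h to synchronise, then exposed to various compound concentrations (<0.1% DMSO) for 72 h; growth read by colorimetric MTT assay; CC50 reported.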

Sequence of Adenosine receptor A2a (P29274 whole entry): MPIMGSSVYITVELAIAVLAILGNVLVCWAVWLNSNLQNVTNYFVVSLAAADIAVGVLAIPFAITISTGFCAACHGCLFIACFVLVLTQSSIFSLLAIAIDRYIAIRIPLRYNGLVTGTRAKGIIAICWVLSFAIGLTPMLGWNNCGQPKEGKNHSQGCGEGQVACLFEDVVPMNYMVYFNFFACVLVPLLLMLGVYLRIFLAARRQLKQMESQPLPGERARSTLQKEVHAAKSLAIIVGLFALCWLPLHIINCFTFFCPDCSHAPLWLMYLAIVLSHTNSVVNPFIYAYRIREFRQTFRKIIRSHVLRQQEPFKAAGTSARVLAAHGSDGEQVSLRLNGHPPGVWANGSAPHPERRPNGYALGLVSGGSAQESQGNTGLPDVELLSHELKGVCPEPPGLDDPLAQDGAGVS

Consider `CCCCCCN1C[C@@H]2Cc3ccccc3CN2C1=N`, for which the negative logarithm of the Ki (pKi) on Adenosine receptor A2a is below 3.70. The same molecule came in with a CC50 at 72 h in data set [1] above 100 µM.
The corresponding values for `N=C1N[C@@H](Cc2ccc(F)cc2)CN1Cc1ccccc1` are below 3.70 and above 100 µM.
In the case of `N=C1N[C@@H](Cc2ccc(O)cc2)CN1Cc1ccccc1`, at Adenosine receptor A2a, the negative-log Ki (pKi) is below 3.70. This molecule showed a CC50 at 72 h in data set [1] above 100 µM.
In turn, `C[C@H]1CN(Cc2ccccc2)C(=N)N1` gave a pKi at Adenosine receptor A2a below 3.70. The CC50 at 72 h in data set [1] was above 100 µM.
For `N=C1N(CCN2CCOCC2)C[C@@H]2Cc3ccccc3CN12`, at Adenosine receptor A2a, the negative-log Ki (pKi) is below 3.70. In data set [1], the 50% cytotoxic concentration (CC50) at 72 h is above 100 µM.
On Adenosine receptor A2a, `N=C1N(CCCCc2ccccc2)C[C@@H]2Cc3ccccc3CN12` gave a pKi of 4.46. For the same molecule, the CC50 at 72 h in data set [1] was above 100 µM.
The corresponding values for `N=C1N(CCc2ccccn2)C[C@@H]2Cc3ccccc3CN12` are below 3.70 and above 100 µM.
The molecule `N=C1N(Cc2ccccc2)C[C@@H]2Cc3ccccc3CN12` had a pKi on Adenosine receptor A2a of 4.19. Besides, the half-maximal cytotoxic concentration (CC50) at 72 h in data set [1] was above 100 µM.
The corresponding values for `O=C1[C@@H]2Cc3ccccc3CN2C(=O)N1Cc1ccccc1` are 4.36 and above 100 µM.
The molecule `N=C1N[C@@H](Cc2ccccc2)CN1Cc1ccccc1` gave a pKi on Adenosine receptor A2a below 3.70. In data set [1], the CC50 at 72 h was above 100 µM.
At Adenosine receptor A2a, `COc1ccc(C[C@H]2CN(Cc3ccccc3)C(=N)N2)cc1` gave a pKi below 3.70. This molecule also returned a cytotoxic concentration (CC50) at 72 h in data set [1] above 100 µM.
For `N=C1N(Cc2ccccc2)C[C@@H]2CCCCN12` the same measures were below 3.70 and above 100 µM.
The molecule `CN1C(=N)N(Cc2ccccc2)CC1Cc1ccccc1` (racemic) gave a pKi on Adenosine receptor A2a below 3.70. The same molecule showed a CC50 at 72 h in data set [1] above 100 µM.
